Test results taken from publication PMC5855950 (RNA, 2018).

Tests used:
[1] = tested on: EGFPCAG78-expressing HEK293 cells; experiment: LDH assay: suppression of death of EGFPCAG78-expressing HEK293 cells; type: cell-based, human; conditions: scrambled control, Supplemental Fig. S1
In short: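 HEK293 cells were grown in DMEM with 10% FBS at 37°C and 5% CO2 and seeded at 1 × 10^5 per well. They were lipofected with pEGFPCAG78, and TAT-peptide was added immediately after at 0.1–25 µM (8 levels). LDH activity in the medium was read at 72 h and normalised to the no-peptide control. IC50 came from variable-slope nonlinear regression; at least 3 repeats.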

HBB mRNA = experiment: Real-time PCR: HBB mRNA expression in HEK293 cells; type: cell-based, human; conditions: three repeats
In short: (§1)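 RNA was extracted from HEK293 cells with TRIzol. One µg was reverse transcribed using random hexamer primers. GADD45A and HBB transcripts were quantified with TaqMan gene expression probes on a real-time PCR system.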

GADD45A mRNA = experiment: Real-time PCR: GADD45A mRNA expression in HEK293 cells; type: cell-based, human; conditions: three repeats
In short: as §1

DsRedCAG250 Drosophila = experiment: Climbing ability assay, DsRedCAG250 Drosophila; type: in vivo; conditions: 100 µM at third instar larval stage; elav>DsRedCAG250 flies at 5, 10 and 15 dpe
In short: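 Flies carried elav-GAL4 and UAS-DsRedCAG250 and were reared at 25°C. Larval dosing was a 2 h feed of third instar larvae on peptide in 2% sucrose at room temperature, with climbing tested at 5, 10 and 15 dpe. Adult dosing: 5 or 10 dpe flies were starved 8 h, then fed overnight on peptide-sucrose filter paper, and tested at 10 or 15 dpe.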

Htt-exon1Q93 Drosophila = experiment: Pseudopupil assay, Htt-exon1Q93 Drosophila; type: in vivo; conditions: 100 µM at third instar larval stage, 1 dpe adults
In short: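 Flies were raised at 21.5°C. Third instar larvae fed 2 h at room temperature on peptide in 2% sucrose solution. Rhabdomeres per ommatidium were counted by pseudopupil assay at 1 dpe for Htt-exon1Q93 flies and 12 dpe for flMJDQ84 flies. Experiments were repeated at least three times (n = 10 fly heads), as mean ± SEM, one-way ANOVA with Tukey test.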

Sequence: YGRKKRRQRRRGGEDIKSRVEAASILYFIKKK [TAT-BIND-S]
- effect on cell death [1]: did not suppress or elicit cell death
- HBB mRNA expression (HBB mRNA): no significant change
- GADD45A mRNA expression (GADD45A mRNA): no significant change
- climbing defects, larval treatment (DsRedCAG250 Drosophila): had no effect
- retinal degeneration, Htt-exon1Q93 (Htt-exon1Q93 Drosophila): but not TAT-BIND-S
